SIRT5 block – inhibitors of human sirtuin-5 desuccinylase | Q9NXA8 | Purified SirT5, succinyl-peptide AMC, trypsin-coupled fluorescence | inhibition, % at 15 µM | actives 1.1% (n = 330,000); in the data active means inhibition above about 15%
Target sequence (Q9NXA8 whole entry, looked up): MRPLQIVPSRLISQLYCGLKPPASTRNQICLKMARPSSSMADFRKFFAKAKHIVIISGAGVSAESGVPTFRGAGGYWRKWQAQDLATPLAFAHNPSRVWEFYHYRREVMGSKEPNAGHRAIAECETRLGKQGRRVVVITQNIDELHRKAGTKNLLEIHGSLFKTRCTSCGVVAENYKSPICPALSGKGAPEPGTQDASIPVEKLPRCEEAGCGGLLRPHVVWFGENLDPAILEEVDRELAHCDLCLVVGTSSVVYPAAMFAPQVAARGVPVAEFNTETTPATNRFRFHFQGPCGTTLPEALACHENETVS
CaV13 ICDI inh – Primary screen for inhibitors of IQ motif and Ca2+-dependent inactivation inhibitor domain binding in CACNA1D, Förster resonance energy transfer in living cells, …; HEK cells, CFP/YFP FRET ICDI-IQ, plate reader, 10 min; percent FRET-ratio fall versus neutral wells; inhibition, % at 12.3 µM; actives 0.098% (n = 340,000); AID 743397;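 active means mean replicate inhibition of at least 30% and at least 1% of replicates passing that level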;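 further: 0% = median of the neutral control wells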
DENV2 CPE – protects cells from dengue virus 2 cytopathic effect; AID 651640; CPE inhibition, % at 9.99 µM; actives 1.7% (n = 350,000); DENV2-infected cells, cytopathic effect rescue, plate reader; in the data active means CPE inhibition above about 20%, passing the limit was not always enough; tested in BHK-21 cells;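 further: 0% = median of neutral control wells and 100% = median of positive control wells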
MLL AF4-AF9 inh – blocks AF4 peptide binding to human AF9; inhibition, % at 10 µM; P42568; AlphaScreen, biotin-AF4 peptide binding to FLAG-AF9; actives 0.47% (n = 350,000);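 active means every replicate reaching a set inhibition limit, whatever the replicate mean, cut at about 25% in these data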;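 further: 0% = plate neutral control median and 100% = total signal loss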
S100A4 MyoIIA – S100A4-myosin IIA interaction inhibition; S100A4/TAMRA-MyoIIA peptide fluorescence polarization; actives 0.14% (n = 360,000); inhibition, % at 10.7 µM; P26447;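 active means mean inhibition of at least 70% across replicates, with every replicate also reaching that level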
Target sequence (P26447 whole entry, looked up): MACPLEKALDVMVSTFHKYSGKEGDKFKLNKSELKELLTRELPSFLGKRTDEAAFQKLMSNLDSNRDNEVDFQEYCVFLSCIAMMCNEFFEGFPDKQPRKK
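Material: S100A4 monomer (human). Medium: Calcium-containing HEPES buffer, pH 7.2. Probe or stimulus: labelled myosin peptide probe, 5 nM. Compound dosing: one concentration per compound. Timing: polarization read 5 min after assay mix addition, stable 5–60 min. Benchmarks: DMSO as neutral control, TFP as positive control.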
An asterisk follows results filed as active; . = no result given; + = active, no number; ! = not active in a repeat. In the library only some 2.7% were active in any assay of this set; here they are far more common.

SMILES	SIRT5 block	CaV13 ICDI inh	DENV2 CPE	MLL AF4-AF9 inh	S100A4 MyoIIA
COc1ccc2c3c([nH]c2c1)[C@@H](CO)N(C(=O)c1ccccc1)CC31CCN(C)CC1	4	.	31*	2	4
COc1ccc2c3c(n(C)c2c1)[C@H](CO)N(C)CC31CCN(C(=O)CN2CCOCC2)CC1	-3	.	53*	.	-5
COc1ccc(S(=O)(=O)Nc2ccc3c(c2)C(=O)N([C@@H](C)CO)C[C@H](C)[C@H](CN(C)S(=O)(=O)c2ccc(F)cc2)O3)cc1	4	-6	31*!	4	-2
CCNC(=S)N/N=C/c1cc(C)n(-c2ccc(Cl)cc2)c1C	16*	1	6	3	-3
C[C@@H](NC(=O)[C@@H]1N[C@@H]2c3ccc(-c4cccnc4)c(=O)n3C[C@@H]2[C@H]1CO)c1ccccc1	-24	.	2	4	14
CC(C)(C)c1ccc(C(=O)NC(=S)NCc2ccco2)cc1	-1	-5	4	1	-5
C[C@@H]1CCCCO[C@@H](CN(C)C(=O)CCC(F)(F)F)[C@@H](C)CN([C@@H](C)CO)C(=O)c2cc(NC(=O)c3ccccc3)ccc2O1	7	.	157*	-5	97*
N#Cc1cc2cc3c(cc2nc1N1CCCCC1)OCCO3	.	-3	.	.	.
C[C@H]1CN([C@@H](C)CO)C(=O)Cc2cc(NS(=O)(=O)c3ccccc3)ccc2O[C@@H]1CN(C)Cc1ccc(-c2ccccc2)cc1	14	.	40*	-1	-1
Cc1ccc(C(=O)OCc2nc3ccsc3c(=O)[nH]2)o1	-7	-2	-8	-2	0
CCCC(=O)N1CC2(C1)CN(C(=O)Nc1ccc(F)cc1)[C@@H](CO)c1c2c2ccc(OC)cc2n1C	4	.	-10	0	-4
Cc1c(C(=O)N(Cc2ccc(F)cc2)C2CCS(=O)(=O)C2)oc2ccccc12 (configuration not stated)	-1	-15	5	-3	14
C[C@@H](O)C#Cc1ccc([C@@H]2[C@@H](CO)N3CCCCN(C(=O)c4cccc(F)c4)C[C@@H]23)cc1	0	.	-1	-7	7
Cc1noc(C)c1S(=O)(=O)Nc1ccc2c(c1)CC(=O)N([C@H](C)CO)C[C@H](C)[C@@H](CN(C)Cc1ccc(C(=O)O)cc1)O2	25*	.	-2	-10	53
COc1ccc(S(=O)(=O)N(C)C[C@H]2Oc3ccc(NC(=O)Cc4cn(C)c5ccccc45)cc3C(=O)N([C@@H](C)CO)C[C@H]2C)cc1	4	.	-5	0	8
O=C(NC(=S)N1CCN(c2nc(-c3ccccc3)cs2)CC1)c1cncc(Br)c1	-2	+	2	1	-4
CO[C@@H]1CN(C)C(=O)c2ccc(NC(=O)c3cc(C)on3)cc2OC[C@@H](C)N(C(C)=O)C[C@H]1C	-2	.	12	0	-32
Cc1noc(C)c1NC(=O)Nc1cccc2c1O[C@@H](CN(C)S(=O)(=O)c1cn(C)cn1)[C@@H](C)CN([C@@H](C)CO)C2=O	0	.	27*	-3	2
CN(C)c1cccc(/C=C(\C#N)c2ccccc2)c1	0	-3	-4	26*	7
Cc1ccccc1S(=O)(=O)N1CC[C@@H]2[C@H]1c1cc(-c3ccc(C#N)cc3)ccc1N[C@@H]2CO	6	.	77*	-3	-9
O=C(Nc1ccccc1)N1CCCCN2[C@H](CO)[C@H](c3ccc(Br)cc3)[C@H]2C1	1	.	32*	0	-9
COc1ccc(CNC(=O)C2CC(C)=C(C)CC2C(=O)O)cc1 (configuration not stated)	.	-7	.	.	.
COc1ccc(-c2ccc([C@@H]3[C@@H](C#N)N(C(=O)C4CCC4)[C@H]3CO)cc2)cc1	-1	.	72*	0	1
COc1ccc2c3c([nH]c2c1)[C@@H](CO)NCC31CN(C(=O)Nc2ccc3c(c2)OCO3)C1	7	.	-1	7	-5
Cc1cnc(C(=O)OCC(=O)Nc2cccc(S(=O)(=O)N3CCCCC3)c2)cn1	28*	-2	4	3	5
O=C(C[C@H]1C[C@H]2c3cc(NS(=O)(=O)c4ccc(F)cc4)ccc3O[C@H]2[C@H](CO)O1)NCc1ccc(-c2ccccc2)cc1	18*	.	-6	0	2
O=C(CC1CC1)N1CC2(C1)[C@H](c1ccccc1)[C@H](CO)N2C(=O)c1cccnc1	-8	.	1	1	7
CCOC(=O)N1CCN(C(=O)C2CCC(=O)N(Cc3cccc(C(F)(F)F)c3)C2)CC1 (configuration not stated)	21*	-6	4	0	-7
